Assay [1] concerns the target T1, Gonadotropin-releasing hormone receptor (Rattus norvegicus) (UniProt P30969).
T1 sequence (whole entry): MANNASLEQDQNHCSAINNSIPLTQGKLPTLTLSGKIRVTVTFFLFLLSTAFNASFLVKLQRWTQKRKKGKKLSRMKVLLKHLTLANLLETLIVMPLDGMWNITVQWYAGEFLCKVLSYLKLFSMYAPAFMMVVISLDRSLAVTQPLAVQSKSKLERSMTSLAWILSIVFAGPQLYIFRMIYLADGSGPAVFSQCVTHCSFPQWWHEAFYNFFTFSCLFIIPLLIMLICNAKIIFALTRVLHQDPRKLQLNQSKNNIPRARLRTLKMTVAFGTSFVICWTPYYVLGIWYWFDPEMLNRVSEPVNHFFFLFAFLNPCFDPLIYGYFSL
In words: In vitro inhibition of LH release determined in rat pituitary cells at a dose of 3 ug of analogue and 1 ng of LHRH. The class given is functional, cell-based. The conditions noted are these: Pituitary gland cell. In a few lines:
(§1)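 Anterior pituitaries from female Sprague-Dawley rats (240-260 g, 18 rats) were minced and dispersed in Gey's solution with trypsin, DNase I and LBBI. Cells were plated in DMEM with 0.45% glucose, 25 mM HEPES, serum, T and 100 nM dexamethasone at about 3.0 × 10^5 cells/mL and cultured 4 days at 37 °C in 8% CO2. Cells were then exposed to antagonist plus 1 ng LHRH in Gey's solution with 0.3% glucose for 2 h. LH in the medium was measured by RIA as ng/mL of RP-3.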

The target of assay [2] is T1, Gonadotropin-releasing hormone receptor (Rattus norvegicus). In words: In vitro inhibition of LH release was determined in rat pituitary cells at a dose of 100 ug of analogue and 1 ng of LHRH. Type of assay: functional, cell-based. The conditions noted are these: Pituitary gland cell. The procedure, abridged:
as §1

Assay [3] shares this target. Kind of assay: In vitro inhibition of LH release was determined in rat pituitary cells at a dose of 10 ug of analogue and 1 ng of LHRH. Type of assay: functional, cell-based. The conditions noted are these: Pituitary gland cell. The procedure, abridged: as §1
The species named for assay [4] is Rattus norvegicus. Kind of assay: In vitro inhibition of LH release in rat pituitary cells at a dose of 1 ng LHRH in absence of the compound. The class given is functional, Pituitary gland cell. Also on record: unit: ng/mL. In a few lines: as §1
The target in assay [5] is T1, Gonadotropin-releasing hormone receptor (Rattus norvegicus). In words: In vitro inhibition of LH release was determined in rat pituitary cells at a dose of 30 ug of analogue and 1 ng of LHRH. The class given is functional, cell-based. The conditions noted are these: Pituitary gland cell. In a few lines: as §1
Assay [6] shares this target. In words: In vitro inhibition of LH release in rat pituitary cells at a dose of 1 ug of analogue and 1 ng of LHRH. Type of assay: functional, cell-based. The conditions noted are these: Pituitary gland cell. In a few lines: as §1
Assay [7] has the same target. Kind of assay: In vitro antagonistic activity against LH release in rat pituitary cells for control. The conditions noted are these: Pituitary gland cell. The class given is functional, cell-based. The procedure, abridged: as §1
Assay [8] has the same target. In words: In vitro inhibition of LH release was determined in rat pituitary cells at a dose of 0.1 ug of analogue and 1 ng of LHRH. Type of assay: functional, cell-based. The conditions noted are these: Pituitary gland cell. In a few lines:
as §1

For assay [9] the target is unchanged. In words: In vitro inhibition of LH release was determined in rat pituitary cells at a dose of 0.3 ug of analogue and 1 ng of LHRH. Type of assay: functional, cell-based. The conditions noted are these: Pituitary gland cell. The procedure, abridged:
as §1

Assay [10] relates to Rattus norvegicus. In words: In vivo anti-ovulatory activity (AOA) against LHRH was determined at a dose of 100 ug in 6 rats. Type of assay: functional. The procedure, abridged:
(§2)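 Female 4-day cycling rats received a single subcutaneous injection of analog in corn oil between 12 and 12:30 p.m. Ova were counted on estrus. Activity is given as the number of ovulating rats over the total rats at each dose.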

Assay [11] has as its system Rattus norvegicus. In words: In vivo anti-ovulatory activity (AOA) against LHRH was determined at a dose of 1000 ug in 6 rats. Type of assay: functional. In a few lines: as §2
Assay [12] addresses T1, Gonadotropin-releasing hormone receptor (Rattus norvegicus). Kind of assay: In vitro inhibition of LH release was determined in rat pituitary cells at a dose of 0.03 ug of analogue and 1 ng of LHRH. Type of assay: functional, cell-based. The conditions noted are these: Pituitary gland cell. The procedure, abridged:
as §1

Assay [13] has as its system Rattus norvegicus. In words: In vivo anti-ovulatory activity (AOA) against LHRH was determined at a dose of 10 ug in 6 rats. The class given is functional. In a few lines: as §2
Assay [14] relates to Rattus norvegicus. In words: In vivo anti-ovulatory activity (AOA) against LHRH was determined at a dose of 1 ug in 6 rats. The class given is functional. In a few lines: as §2

Among the data in ChEMBL document CHEMBL1128487, “Reduced-size antagonists of luteinizing hormone-releasing hormone active in vitro” (1995) are Activity and AOA values, retold here.

Square brackets hold non-standard residues; d marks the D form. Peptide text beside a SMILES is read from it. * marks the point of attachment. ξ: configuration not given here. 2Nal = N[C@@H](Cc1ccc2ccccc2c1)C(=O)O; ξLys(iPr) = CC(C)NCCCCC(N)C(=O)O; Picolinoyl = O=C(c1ccccn1)*; ξR = N=C(N)NCCCC(N)C(=O)O

With `CC(=O)N[C@@H](Cc1ccc2ccccc2c1)C(=O)N[C@@H](CCCN=C(N)N)C(=O)N[C@@H](C)C(N)=O`, the Activity came to 145 in assay [1]; 69 in assay [2]; 101 in assay [3]; 153 in the assay filed under Rattus norvegicus [4]; 66 in assay [5]; 151 in assay [6]. The same compound came in with an Activity in assay [7] of 3.5.

Turning to `CC(=O)N[C@@H](Cc1ccc2ccccc2c1)C(=O)N[C@@H](Cc1ccc(O)cc1)C(=O)N[C@@H](Cc1ccc2ccccc2c1)C(=O)N[C@@H](CCCN=C(N)N)C(=O)N[C@@H](C)C(N)=O` (Ac-[2Nal]Y[2Nal]RA-NH2), the Activity stood at 135 in [1]; 21 in assay [2]; 121 in assay [3]; 156 in the assay filed under Rattus norvegicus [4]; 66 in assay [5]; 142 in [6]. Besides, in assay [7], the Activity worked out at 2.3.

`CC(=O)NC(Cc1ccc2ccccc2c1)C(=O)N[C@@H](CO)C(=O)N[C@@H](Cc1ccc(O)cc1)C(=O)NC(Cc1ccc2ccccc2c1)C(=O)N[C@@H](CC(C)C)C(=O)N[C@@H](CCCN=C(N)N)C(=O)N1CCC[C@H]1C(=O)N[C@H](C)C(N)=O` (stereo in doubt): the Activity in assay [8] was determined as 37; in assay [9], 12; in assay [1], 3; in the assay filed under Rattus norvegicus [4] it was 236; in assay [6], 7; in assay [7], 5.3. Also, the AOA in the assay with Rattus norvegicus [10] and in the assay on Rattus norvegicus [11] was 6 each time.

Take `CC(=O)N[C@@H](Cc1ccc2ccccc2c1)C(=O)N[C@@H](C)C(N)=O` (Ac-[2Nal]-Ala-NH2): the Activity in [1] amounted to 153; in assay [2], 16; in [3], 124; in the assay listed under Rattus norvegicus [4], 153; in assay [5], 88; in assay [6], 148. The compound also showed an Activity in assay [7] of 3.5.

Take `CC(=O)N[C@@H](Cc1ccc2ccccc2c1)C(=O)N[C@@H](CC(C)C)C(=O)N[C@@H](CCCN=C(N)N)C(=O)N[C@@H](C)C(N)=O` (Ac-[2Nal]LRA-NH2): the Activity in assay [1] came to 136; in assay [2], 49; in assay [3], 116; in the assay filed under Rattus norvegicus [4] it was 155; in [5] it was 87; in assay [6], 145. Further, the Activity in [7] is 3.5.

As to `CCNC(=O)[C@@H]1CCCN1C(=O)[C@H](CCCN=C(N)N)NC(=O)[C@H](CC(C)C)NC(=O)[C@H](Cc1ccc2ccccc2c1)NC(=O)[C@H](Cc1ccc2ccccc2c1)NC(C)=O` (Ac-[2Nal][2Nal]LRP-NHEt), the Activity in [1] turned out to be 158; in assay [2] it was 98; in assay [3] it was 147; in the assay filed under Rattus norvegicus [4], 156; in assay [5] it was 122; in assay [6] it was 145. The compound also registered an Activity in assay [7] of 2.3.

Regarding `CC(=O)N[C@@H](Cc1ccc2ccccc2c1)C(=O)N[C@@H](CCCCNC(=O)c1ccccn1)C(=O)NC(CCCCNC(C)C)C(=O)N1CCC[C@H]1C(N)=O` (some centres not stated) (Ac-[2Nal]K(Picolinoyl)[ξLys(iPr)]P-NH2), the Activity in assay [1] is 150; in [2], 118; in [3], 144; in the assay listed under Rattus norvegicus [4] it was 153; in assay [5] it was 128; in [6], 186. The same compound gave an Activity in assay [7] of 3.5.

On to `CC(=O)N[C@@H](Cc1ccc2ccccc2c1)C(=O)NC(CCCCNC(=O)c1ccccn1)C(=O)N[C@@H](CCCCNC(=O)c1ccccn1)C(=O)NC(CCCN=C(N)N)C(=O)NC(C)C(N)=O` (stereo in doubt), for which the Activity stood at 158 in [1]; 64 in [2]; 142 in [3]; 156 in the assay filed under Rattus norvegicus [4]; 105 in [5]; 145 in assay [6]. The Activity in assay [7] amounted to 2.3.

As for `CC(=O)N[C@@H](Cc1ccc2ccccc2c1)C(=O)N[C@@H](CCCCNC(=O)c1ccccn1)C(=O)NC(CCCN=C(N)N)C(=O)N1CCC[C@H]1C(N)=O` (some centres not stated) (Ac-[2Nal]K(Picolinoyl)[ξR]P-NH2), the Activity came to 145 in assay [1]; 63 in assay [2]; 132 in assay [3]; 153 in the assay listed under Rattus norvegicus [4]; 136 in assay [5]; 148 in assay [6]. Further, the Activity in assay [7] is 3.5.

For the compound `CC(=O)N[C@@H](Cc1ccc2ccccc2c1)C(=O)N[C@@H](CCCCNC(=O)c1ccccn1)C(=O)N1CCC[C@H]1C(N)=O`, the Activity in assay [1] is 139; in assay [2] it was 71; in assay [3], 129; in the assay filed under Rattus norvegicus [4], 145; in assay [5], 113; in assay [6] it was 145. This compound had an Activity in assay [7] of 3.1.

Consider `CC(=O)NC(Cc1ccc2ccccc2c1)C(=O)N[C@@H](Cc1ccc(Cl)cc1)C(=O)N[C@@H](CO)C(=O)N[C@@H](Cc1ccc(O)cc1)C(=O)NC(Cc1ccc2ccccc2c1)C(=O)N[C@@H](CC(C)C)C(=O)N[C@@H](CCCN=C(N)N)C(=O)N1CCC[C@H]1C(=O)N[C@H](C)C(N)=O` (stereo in doubt), for which the Activity in assay [12] turned out to be 39; in [8], 29; in assay [9], 14; in the assay filed under Rattus norvegicus [4] it was 149; in [6], 6; in assay [7] it was 3.8. Further, the AOA in the assay on Rattus norvegicus [10] and in the assay with Rattus norvegicus [11] was 6 throughout.

Consider `CCNC(=O)[C@@H]1CCCN1C(=O)[C@H](CCCN=C(N)N)NC(=O)[C@H](CC(C)C)NC(=O)[C@H](Cc1ccc2ccccc2c1)NC(C)=O` (Ac-[2Nal]LRP-NHEt), for which the Activity was 120 in assay [1]; 9 in [2]; 88 in assay [3]; 145 in the assay filed under Rattus norvegicus [4]; 25 in [5]; 148 in assay [6]. In addition, in assay [7], the Activity was 3.1.

With `CC(=O)NC(Cc1ccc2ccccc2c1)C(=O)N[C@@H](CCCCNC(=O)c1ccccn1)C(=O)N[C@@H](CCCN=C(N)N)C(=O)NC(C)C(N)=O` (single isomer, unassigned), the Activity in assay [1] amounted to 145; in [2], 8; in assay [3] it was 75; in the assay filed under Rattus norvegicus [4] it was 156; in [5], 26; in assay [6], 147. The same compound yielded an Activity in assay [7] of 2.3.

On to `CC(=O)N[C@H](Cc1ccc2ccccc2c1)C(=O)N[C@H](Cc1cccnc1)C(=O)N[C@@H](CO)C(=O)N[C@@H](Cc1ccc(O)cc1)C(=O)N[C@H](Cc1ccc2ccccc2c1)C(=O)N[C@@H](CC(C)C)C(=O)N[C@@H](CCCN=C(N)N)C(=O)N1CCC[C@H]1C(=O)N[C@H](C)C(N)=O`, for which the Activity in assay [12] came out at 28; in [8] it was 14; in assay [9], 6; in the assay listed under Rattus norvegicus [4] it was 149; in assay [6], 3; in [7], 3.8. Besides, the AOA was 6 in the assay with Rattus norvegicus [13], 6 in the assay on Rattus norvegicus [10] and 4 in the assay on Rattus norvegicus [11].

On to `CC(=O)NC(Cc1ccc2ccccc2c1)C(=O)N[C@@H](Cc1ccc(Cl)cc1)C(=O)N[C@@H](Cc1cccnc1)C(=O)N[C@@H](CO)C(=O)N[C@@H](Cc1ccc(O)cc1)C(=O)NC(Cc1ccc2ccccc2c1)C(=O)N[C@@H](CC(C)C)C(=O)N[C@@H](CCCN=C(N)N)C(=O)N1CCC[C@H]1C(=O)N[C@H](C)C(N)=O` (stereo in doubt), for which the Activity amounted to 8 in [12]; 4 in assay [8]; 4 in [9]; 149 in the assay listed under Rattus norvegicus [4]; 4 in assay [6]; 3.8 in [7]. In addition, the figures for the AOA in the assay with Rattus norvegicus [13] and in the assay with Rattus norvegicus [14] were 0 and 5, respectively.

On to `CCNC(=O)[C@@H]1CCCN1C(=O)[C@H](Cc1ccc2ccccc2c1)NC(C)=O` (Ac-[2Nal]-Pro-NHEt), for which the Activity in assay [1] was 141; in assay [2], 14; in assay [3] it was 101; in the assay listed under Rattus norvegicus [4], 145; in [5] it was 59; in [6] it was 135. This compound also came in with an Activity in assay [7] of 3.1.
